For one experiment, the target named is Adenosine receptor A2a (Homo sapiens, UniProt P29274). Nature of the experiment: Displacement of [3H]NECA from human adenosine A2A receptor expressed in CHO cells. Format: cell-based. In a few lines:
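Membranes prepared from stably transfected CHO cells expressing human A2A receptor by two-step centrifugation (1000 × g, then 100,000 × g), frozen and kept at -80 °C. Competition against 30 nM [3H]NECA, with 100 µM R-PIA for non-specific binding. Ki obtained by competition-curve fitting.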
In general terms: Displacement assays read how much labelled ligand stays bound in the presence of the test substance.

The target of another experiment is T1, Adenosine receptor A1 (Homo sapiens, UniProt P30542).
T1 sequence (P30542 whole entry): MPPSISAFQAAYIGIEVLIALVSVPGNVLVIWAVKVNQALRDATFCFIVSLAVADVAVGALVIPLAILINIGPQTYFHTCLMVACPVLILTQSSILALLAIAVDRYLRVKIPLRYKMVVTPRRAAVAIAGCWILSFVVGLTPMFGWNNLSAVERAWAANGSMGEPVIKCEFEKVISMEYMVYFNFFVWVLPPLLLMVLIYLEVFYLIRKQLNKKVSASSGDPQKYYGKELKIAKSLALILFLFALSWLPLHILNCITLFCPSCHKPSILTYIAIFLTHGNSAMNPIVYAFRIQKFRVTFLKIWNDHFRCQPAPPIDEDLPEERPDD
Nature of the experiment: Displacement of [3H]CCPA from human adenosine A1 receptor expressed in CHO cells. The format is cell-based. In a few lines: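 Agonist radioligand competition on membranes from CHO cells stably transfected with human A1 receptor (1000 × g spin to clear debris, crude membranes pelleted at 100,000 × g, stored at -80 °C). Tracer 1 nM [3H]CCPA; non-specific binding defined with 1 mM theophylline. Ki computed from competition curves.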

The target of a further experiment is T2, Adenosine receptor A2b (Homo sapiens, UniProt P29275).
T2 sequence (P29275 whole entry): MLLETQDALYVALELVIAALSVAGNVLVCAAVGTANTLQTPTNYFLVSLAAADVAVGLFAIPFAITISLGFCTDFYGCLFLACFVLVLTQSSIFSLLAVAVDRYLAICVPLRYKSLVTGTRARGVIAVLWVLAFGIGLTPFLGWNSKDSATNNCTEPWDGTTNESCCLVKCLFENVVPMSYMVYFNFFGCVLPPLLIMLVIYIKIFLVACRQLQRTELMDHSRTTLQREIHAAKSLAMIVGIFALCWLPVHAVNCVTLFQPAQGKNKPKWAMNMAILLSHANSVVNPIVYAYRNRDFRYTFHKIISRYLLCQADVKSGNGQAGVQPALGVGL
Nature of the experiment: Antagonist activity at human adenosine A2B receptor expressed in CHO cells assessed as inhibition of NECA-stimulated adenylyl cyclase activity. The format is functional, cell-based. In a few lines: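 Affinity at human A2B receptor taken from inhibition of NECA-stimulated adenylyl cyclase activity. Membranes from stably transfected CHO cells were obtained by a single high-speed spin of the homogenate, resuspended in 50 mM Tris/HCl pH 7.4 and used at once.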

For a further experiment, the target named is T3, Adenosine receptor A3 (Homo sapiens, UniProt P0DMS8).
T3 sequence (P0DMS8 whole entry): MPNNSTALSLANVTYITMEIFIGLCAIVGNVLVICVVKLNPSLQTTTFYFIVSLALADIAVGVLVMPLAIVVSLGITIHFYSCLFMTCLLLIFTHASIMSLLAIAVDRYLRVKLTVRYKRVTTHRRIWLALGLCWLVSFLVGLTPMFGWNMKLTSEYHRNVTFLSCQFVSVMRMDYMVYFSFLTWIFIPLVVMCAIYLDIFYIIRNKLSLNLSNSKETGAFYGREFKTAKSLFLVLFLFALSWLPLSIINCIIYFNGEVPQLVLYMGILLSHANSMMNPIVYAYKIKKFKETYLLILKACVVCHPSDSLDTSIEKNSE
The experiment in a line: Displacement of [3H]HEMADO from human adenosine A3 receptor expressed in CHO cells. The format is cell-based. In a few lines: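 Human A3 receptor binding in membranes from stably transfected CHO cells (low-speed then 100,000 × g pellet, stored at -80 °C). Radioligand was the agonist [3H]HEMADO at 1 nM; non-specific binding measured with 100 µM R-PIA. Ki values derived from competition experiments.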

Experiment [1] is filed under the species Homo sapiens. Nature of the experiment: Selectivity ratio of Ki for human adenosine A1 receptor to Ki for human adenosine A2B receptor.
The species named for experiment [2] is Homo sapiens. The experiment in a line: Selectivity ratio of Ki for human adenosine A2A receptor to Ki for human adenosine A2B receptor.
For experiment [3], the species on record is Homo sapiens. Nature of the experiment: Selectivity ratio of Ki for human adenosine A3 receptor to Ki for human adenosine A2A receptor.
The species entered for experiment [4] is Homo sapiens. Nature of the experiment: Selectivity ratio of Ki for human adenosine A1 receptor to Ki for human adenosine A2A receptor.
Experiment [5] is filed under the species Homo sapiens. The experiment in a line: Selectivity ratio of Ki for human adenosine A2A receptor to Ki for human adenosine A1 receptor.
For experiment [6], the target named is T4, Adenosine receptors; A1 & A3 (Homo sapiens) (UniProt P30542+P0DMS8). The experiment in a line: Selectivity ratio of Ki for human adenosine A3 receptor to Ki for human adenosine A1 receptor.
Experiment [7] concerns adenosine A3/A2A receptor ratio (Homo sapiens). Nature of the experiment: Selectivity ratio of Ki for human adenosine A2A receptor to Ki for human adenosine A3 receptor.
The species named for experiment [8] is Homo sapiens. Nature of the experiment: Selectivity ratio of Ki for human adenosine A2A receptor to Ki for human adenosine A3 receptor.
For experiment [9], the species on record is Homo sapiens. Nature of the experiment: Selectivity ratio of Ki for human adenosine A2B receptor to Ki for human adenosine A3 receptor.
Experiment [10] has as its target T4, Adenosine receptors; A1 & A3 (Homo sapiens). Nature of the experiment: Selectivity ratio of Ki for human adenosine A1 receptor to Ki for human adenosine A3 receptor.

The source of these data is ChEMBL document CHEMBL2390947, “New insight into adenosine receptors selectivity derived from a novel series of [5-substituted-4-phenyl-1,3-thiazol-2-yl] benzamides and furamides” (Eur J Med Chem, 2013).

Molecules are shown by their SMILES.

Chain of Adenosine receptor A2a (P29274 whole entry): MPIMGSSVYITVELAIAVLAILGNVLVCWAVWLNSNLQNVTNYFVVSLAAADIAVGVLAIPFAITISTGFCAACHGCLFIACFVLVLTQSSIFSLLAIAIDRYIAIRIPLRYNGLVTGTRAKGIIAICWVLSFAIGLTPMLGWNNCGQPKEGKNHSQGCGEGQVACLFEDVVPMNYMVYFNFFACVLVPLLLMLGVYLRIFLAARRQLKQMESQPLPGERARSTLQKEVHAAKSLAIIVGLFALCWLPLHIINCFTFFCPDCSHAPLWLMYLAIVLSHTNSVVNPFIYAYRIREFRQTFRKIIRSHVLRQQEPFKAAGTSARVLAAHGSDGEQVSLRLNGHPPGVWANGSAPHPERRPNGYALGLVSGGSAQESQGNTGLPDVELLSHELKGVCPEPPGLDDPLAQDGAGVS

Broadly, the Ki is a measure of affinity in units of concentration, obtained from inhibition or displacement. Turning to `O=C(Nc1nc(-c2ccccc2)c(-c2nc3ccccc3c(=O)[nH]2)s1)c1ccco1`, the Ki was 8780 nM at Adenosine receptor A2a, over 10000 nM at Adenosine receptor A1, over 10000 nM on Adenosine receptor A2b and 3930 nM at Adenosine receptor A3.

Take `Cc1ccc(C(=O)Nc2nc(-c3ccccc3)c(-c3nc(N)nc(N(C)C)n3)s2)cc1`: the Ki on Adenosine receptor A2a was 562 nM; on Adenosine receptor A1, 3630 nM; at Adenosine receptor A2b it was over 30000 nM; on Adenosine receptor A3 it was 816 nM.

For the compound `Cc1sc2nc(-c3sc(NC(=O)c4ccco4)nc3-c3ccccc3)[nH]c(=O)c2c1C`, the Ki was over 100000 nM on Adenosine receptor A2a, over 10000 nM at Adenosine receptor A1, over 10000 nM on Adenosine receptor A2b and over 10000 nM at Adenosine receptor A3.

Turning to `Nc1nc(-c2sc(NC(=O)c3ccco3)nc2-c2ccccc2)nc2sc3c(c12)CCCC3`, the Ki is 14400 nM at Adenosine receptor A2a, over 10000 nM on Adenosine receptor A1, over 10000 nM on Adenosine receptor A2b and 36600 nM on Adenosine receptor A3.

On to `COc1ccc(C(=O)Nc2nc(-c3ccccc3)c(-c3nc(N)c4c(C)c(C)sc4n3)s2)cc1`, for which the Ki at Adenosine receptor A2a is over 30000 nM; at Adenosine receptor A1 it was over 100000 nM; at Adenosine receptor A2b it was over 10000 nM; on Adenosine receptor A3, 2470 nM.

As for `O=C(Nc1nc(-c2ccccc2)c(-c2ccccn2)s1)c1ccco1`, the Ki amounted to 193 nM on Adenosine receptor A2a, 276 nM at Adenosine receptor A1, 841 nM at Adenosine receptor A2b and 2040 nM at Adenosine receptor A3. For the same compound, the Ratio Ki in the experiment listed under Homo sapiens [1] was found to be 0.33; in the experiment listed under Homo sapiens [2], 0.23.

On to `COc1ccc(C(=O)Nc2nc(-c3ccccc3)c(C(=O)c3ccccn3)s2)cc1`, for which the Ki at Adenosine receptor A2a is 128 nM; on Adenosine receptor A1, 688 nM; on Adenosine receptor A2b it was over 10000 nM; on Adenosine receptor A3, 201 nM. For the same compound, the figures for the Ratio Ki in the experiment filed under Homo sapiens [3] and in the experiment listed under Homo sapiens [4] were 1.6 and 5.7, respectively.

On to `Nc1nc(-c2sc(NC(=O)c3ccccc3)nc2-c2ccccc2)nc2sc3c(c12)CCCC3`, for which the Ki on Adenosine receptor A2a, at Adenosine receptor A1, on Adenosine receptor A2b and at Adenosine receptor A3 was over 10000 nM throughout.

On to `Cc1ccc(C(=O)Nc2nc(-c3ccccc3)c(-c3nc(N)c4c(C)c(C)sc4n3)s2)cc1`, for which the Ki on Adenosine receptor A2a is over 30000 nM; at Adenosine receptor A1, over 30000 nM; at Adenosine receptor A2b, over 10000 nM; on Adenosine receptor A3 it was 1380 nM.

Turning to `O=C(Nc1nc(-c2ccccc2)c(-c2ccncc2)s1)c1ccco1`, the Ki on Adenosine receptor A2a was 6.65 nM; at Adenosine receptor A1 it was 0.58 nM; at Adenosine receptor A2b it was 2.78 nM; on Adenosine receptor A3 it was 9.36 nM. Besides, the Ratio Ki in the experiment filed under Homo sapiens [5] was 11; in experiment [6], 16.

In the case of `CN(C)c1nc(N)nc(-c2sc(NC(=O)c3ccco3)nc2-c2ccccc2)n1`, the Ki worked out at 179 nM on Adenosine receptor A2a, 536 nM at Adenosine receptor A1, 8000 nM on Adenosine receptor A2b and 918 nM at Adenosine receptor A3. The Ratio Ki in the experiment listed under Homo sapiens [4] came out at 3; in experiment [7] it was 5.

Consider `Cc1sc2nc(-c3sc(NC(=O)c4ccccc4)nc3-c3ccccc3)nc(N)c2c1C`, for which the Ki on Adenosine receptor A2a was 4870 nM; at Adenosine receptor A1 it was 7240 nM; at Adenosine receptor A2b it was over 10000 nM; at Adenosine receptor A3, 676 nM.

Take `Cc1sc2nc(-c3sc(NC(=O)c4ccco4)nc3-c3ccccc3)nc(N)c2c1C`: the Ki on Adenosine receptor A2a was 5950 nM; on Adenosine receptor A1, 12000 nM; on Adenosine receptor A2b, over 10000 nM; on Adenosine receptor A3, 746 nM. Further, the Ratio Ki in the experiment listed under Homo sapiens [8] was 8; in the experiment filed under Homo sapiens [9], over 13; in experiment [10] it was 16.

As to `O=C(Nc1nc(-c2ccccc2)c(C(=O)c2cccnc2)s1)c1ccco1`, the Ki was 552 nM at Adenosine receptor A2a, 177 nM on Adenosine receptor A1, over 10000 nM on Adenosine receptor A2b and 1870 nM at Adenosine receptor A3.

Regarding `Cc1ccc(C(=O)Nc2nc(-c3ccccc3)c(-c3nc(N)c4c5c(sc4n3)CCCC5)s2)cc1`, the Ki at Adenosine receptor A2a, on Adenosine receptor A1, on Adenosine receptor A2b and at Adenosine receptor A3 was over 10000 nM throughout.

Turning to `O=C(Nc1nc(-c2ccccc2)c(C(=O)c2ccccn2)s1)c1ccco1`, the Ki at Adenosine receptor A2a stood at 74.7 nM; on Adenosine receptor A1, 406 nM; at Adenosine receptor A2b it was 9110 nM; on Adenosine receptor A3, 951 nM. Also, the Ratio Ki in the experiment filed under Homo sapiens [3] came out at 13; in the experiment filed under Homo sapiens [4] it was 5.

Consider `CN(C)c1nc(N)nc(-c2sc(NC(=O)c3ccccc3)nc2-c2ccccc2)n1`, for which the Ki at Adenosine receptor A2a is 327 nM; at Adenosine receptor A1, 801 nM; at Adenosine receptor A2b, over 10000 nM; at Adenosine receptor A3, 567 nM.

As to `COc1ccc(C(=O)Nc2nc(-c3ccccc3)c(-c3nc(N)c4c5c(sc4n3)CCCC5)s2)cc1`, the Ki on Adenosine receptor A2a, at Adenosine receptor A1, at Adenosine receptor A2b and on Adenosine receptor A3 was over 10000 nM throughout.

Regarding `COc1ccc(C(=O)Nc2nc(-c3ccccc3)c(-c3nc(N)nc(N(C)C)n3)s2)cc1`, the Ki on Adenosine receptor A2a is 2010 nM; at Adenosine receptor A1, 10400 nM; at Adenosine receptor A2b, over 10000 nM; on Adenosine receptor A3, 2640 nM.

In the case of `COc1ccc(C(=O)Nc2nc(-c3ccccc3)c(C(=O)c3cccnc3)s2)cc1`, the Ki at Adenosine receptor A2a, at Adenosine receptor A1, at Adenosine receptor A2b and on Adenosine receptor A3 was over 10000 nM each time.
